ChEMBL document CHEMBL4145463, “New insights into structure-activity relationship of ipomoeassin F from its bioisosteric 5-oxa/aza analogues” (Eur J Med Chem, 2018)
pIC50: −log10 of the molar value.

Tests used:
[1] = system: HeLa; assay: Cytotoxicity against human HeLa cells after 72 hrs; assay type: functional, cell-based
[2] = system: L929; assay: Cytotoxicity against mouse L929 cells after 72 hrs; assay type: cell-based; conditions: L929, 72 h
[3] = system: MCF7; assay: Cytotoxicity against human MCF7 cells assessed as reduction in cell viability after 72 hrs by MTT assay; assay type: functional, cell-based; conditions: MCF7, 72 h
[4] = system: MDA-MB-231; assay: Cytotoxicity against human MDA-MB-231 cells assessed as reduction in cell viability after 72 hrs by Alamar Blue assay; assay type: functional, cell-based; conditions: MDA-MB-231, 72 h
Outline: (§1)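 Cells were seeded at 5,000 per well and preincubated 24 h at 37 °C in 5% CO2. They were then exposed for 72 h to gradient dilutions in complete DMEM/HIGH medium, made from 10 mM DMSO stocks, with DMSO below 0.5%. Fresh medium with 10% AlamarBlue was incubated 3 h and read at 580 nm (620 nm reference). Viability was taken versus DMSO-treated cells, and IC50 was fitted from viability–concentration plots; triplicate.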

[5] = system: MCF-10A; assay: Cytotoxicity against human MCF10A cells assessed as reduction in cell viability after 72 hrs by Alamar Blue assay; assay type: cell-based; outline: as §1
[6] = system: U-937; assay: Cytotoxicity against human U937 cells after 72 hrs; assay type: functional, cell-based; conditions: U-937, 72 h
[7] = Cytotoxicity against human H522-T1 cells after 72 hrs; assay type: functional, cell-based; conditions: H522-T1, 72 h
[8] = system: Panel NCI-60 (60 carcinoma cell lines); assay: Growth inhibition of human NCI60 cells after 48 hrs by SRB assay; assay type: functional
[9] = system: HT-29; assay: Cytotoxicity against human HT-29 cells after 72 hrs; assay type: functional, cell-based; conditions: HT-29, 72 h
[10] = system: MDA-MB-435; assay: Cytotoxicity against human MDA-MB-435 cells after 72 hrs; assay type: functional, cell-based; conditions: MDA-MB-435, 72 h
[11] = system: A2780; assay: Cytotoxicity against human A2780 cells after 72 hrs; assay type: functional, cell-based; conditions: A2780, 72 h

Compound | pIC50 [1] | pIC50 [2] | pIC50 [3] | pIC50 [4] | pIC50 [5] | pIC50 [6] | pIC50 [7] | pIC50 [9] | pIC50 [10] | also measured
C/C=C(\C)C(=O)O[C@@H]1[C@@H](O)[C@@H]2O[C@H]3[C@H](O[C@@H](CCC)CCCCC[C@H](O)C(=O)CCC(=O)OC[C@@H](O2)[C@H]1OC(=O)/C=C/c1ccccc1)O[C@H](C)[C@H](OC(C)=O)[C@@H]3O [IPOMOEASSIN C] | 5.82 | < 6.00 |  |  |  |  |  |  |  | 
C/C=C(\C)C(=O)O[C@@H]1[C@@H](O)[C@@H]2O[C@H]3[C@H](O[C@@H](CCCCC)CCCCOC(=O)CCC(=O)OC[C@@H](O2)[C@H]1OC(=O)/C=C/c1ccccc1)O[C@H](C)[C@H](OC(C)=O)[C@@H]3O |  |  | 6.15 | 6.54 |  |  |  |  |  | 
C/C=C(\C)C(=O)O[C@@H]1[C@@H](O)[C@@H]2O[C@H]3[C@H](O[C@@H](CCCCC)CCCCCNC(=O)CCC(=O)OC[C@@H](O2)[C@H]1OC(=O)/C=C/c1ccccc1)O[C@H](C)[C@H](OC(C)=O)[C@@H]3O |  |  | 6.45 | 7.31 | 7.12 |  |  |  |  | 
C/C=C(\C)C(=O)O[C@@H]1[C@@H](O)[C@@H]2O[C@H]3[C@H](O[C@@H](CCCCC)C/C=C/CCOC(=O)CCC(=O)OC[C@@H](O2)[C@H]1OC(=O)/C=C/c1ccccc1)O[C@H](C)[C@H](OC(C)=O)[C@@H]3O |  |  | 5.48 | 6.09 |  |  |  |  |  | 
C/C=C(\C)C(=O)O[C@@H]1[C@@H](O)[C@@H]2O[C@H]3[C@H](O[C@@H](CCCCC)CCCCCN(C)C(=O)CCC(=O)OC[C@@H](O2)[C@H]1OC(=O)/C=C/c1ccccc1)O[C@H](C)[C@H](OC(C)=O)[C@@H]3O |  |  | 7.16 | 7.84 | 7.76 |  |  |  |  | 
C/C=C(\C)C(=O)O[C@@H]1[C@@H](O)[C@@H]2O[C@H]3[C@H](O[C@@H](CCCCC)CCCCCCC(=O)CCC(=O)OC[C@@H](O2)[C@H]1OC(=O)/C=C/c1ccccc1)O[C@H](C)[C@H](OC(C)=O)[C@@H]3O |  | 8.13 |  |  | 8.29 | 8.59 | 7.89 | 8.38 | 8.03 | GI50 [8]: 30 nM; pIC50 [11]: 7.44
C/C=C(\C)C(=O)O[C@@H]1[C@@H](O)[C@@H]2O[C@H]3[C@H](O[C@@H](CCC)CCCCCCC(=O)CCC(=O)OC[C@@H](O2)[C@H]1OC(=O)/C=C/c1ccccc1)O[C@H](C)[C@H](O)[C@@H]3O [IPOMOEASSIN B] | 5.60 |  |  |  |  | 6.87 | 5.97 | 6.40 | 5.57 | 
C/C=C(\C)C(=O)O[C@@H]1[C@@H](O)[C@H](O[C@H]2[C@H](O[C@@H](CCCCC)CCCCC/N=C3/CCC(=O)O3)O[C@H](C)[C@H](OC(C)=O)[C@@H]2O)O[C@H](COC(=O)/C=C/c2ccccc2)[C@H]1O |  |  | < 4.60 | < 4.60 |  |  |  |  |  | 
C/C=C(\C)C(=O)O[C@@H]1[C@@H](O)[C@@H]2O[C@H]3[C@H](O[C@@H](CCCCC)CCCCCOC(=O)CCC(=O)OC[C@@H](O2)[C@H]1OC(=O)/C=C/c1ccccc1)O[C@H](C)[C@H](OC(C)=O)[C@@H]3O |  |  | 7.09 | 7.50 | 7.57 |  |  |  |  | 
C/C=C(\C)C(=O)O[C@@H]1[C@@H](O)[C@@H]2O[C@H]3[C@H](O[C@@H](CCC)CCCCC[C@H](OC(C)=O)C(=O)CCC(=O)OC[C@@H](O2)[C@H]1OC(=O)/C=C/c1ccccc1)O[C@H](C)[C@H](OC(C)=O)[C@@H]3O [IPOMOEASSIN D] | 7.49 | 6.87 |  |  |  | 8.10 | 7.63 | 7.93 | 7.70 | 
C/C=C(\C)C(=O)O[C@@H]1[C@@H](O)[C@@H]2O[C@H]3[C@H](O[C@@H](CCC)CCCCC[C@H](OC(C)=O)C(=O)CCC(=O)OC[C@@H](O2)[C@H]1OC(=O)/C=C/c1ccccc1)O[C@H](C)[C@H](O)[C@@H]3O [IPOMOEASSIN E] | 5.37 | < 6.00 |  |  |  | 6.79 | 6.01 | 6.41 | 5.79 | 
C/C=C(\C)C(=O)O[C@@H]1[C@@H](O)[C@@H]2O[C@H]3[C@H](O[C@@H](CCC)CCCCCCC(=O)CCC(=O)OC[C@@H](O2)[C@H]1OC(=O)/C=C/c1ccccc1)O[C@H](C)[C@H](OC(C)=O)[C@@H]3O [IPOMOEASSIN A] | 7.19 | 7.11 |  |  |  | 7.69 | 6.96 | 7.34 | 7.37 | 
C/C=C(\C)C(=O)O[C@@H]1[C@@H](O)[C@@H]2O[C@H]3[C@H](O[C@@H](CCCCC)CC=CCCCC(=O)CCC(=O)OC[C@@H](O2)[C@H]1OC(=O)/C=C/c1ccccc1)O[C@H](C)[C@H](OC(C)=O)[C@@H]3O (mixture of isomers) |  |  | 6.51 | 7.17 | 7.57 |  |  |  |  | 
C/C=C(\C)C(=O)O[C@@H]1[C@@H](O)[C@@H]2O[C@H]3[C@H](O[C@@H](CCCCC)C/C=C\CCOC(=O)CCC(=O)OC[C@@H](O2)[C@H]1OC(=O)/C=C/c1ccccc1)O[C@H](C)[C@H](OC(C)=O)[C@@H]3O |  |  | 6.09 | 6.59 |  |  |  |  |  | 
